HTRA1 inh: HTRA1 (human) protease inhibition | Q92743 | recombinant HTRA1, FP-rhodamine activity-based probe, fluorescence polarization | 340,000 tested, 0.5% active | inhibition, % at 5.96 µM; in the data active = inhibition above about 36%
LEDGF integ inh: blocks HIV-1 LEDGF/p75-dependent DNA integration; 370,000 tested, 0.64% active; TR-FRET IN-LEDGF/p75 DNA integration, Eu/Cy5; AID 743269; inhibition, % at 3.7 µM;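 active = inhibition above the screen-wide mean plus 3 SD, cut at about 13% in these data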;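 note: signal is the Cy5 over europium emission ratio at 671 and 618 nm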
SIAE primary: inhibitors of human sialic acid acetylesterase SIAE | Q9HAT2 | AID 1053197 | 370,000 tested, 0.69% active | SIAE FP-Rh probe binding, fluorescence polarization | inhibition, % at 9.66 µM;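 active = inhibition above a cutoff: mean of compounds within the control limits plus 3 SD of those, cut at about 17% in these data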
TDP2 inh: TDP2 (human) inhibition, absorbance primary screen; O95551; recombinant TDP2, T5PNP hydrolysis, p-nitrophenol absorbance 415 nm; inhibition, % at 12.8 µM; 370,000 tested, 0.34% active; AID 720702;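 active = inhibition above the mean of all tested compounds plus 3 SD, set per campaign, cut at about 25% in these data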
Target sequence (O95551 whole entry, looked up): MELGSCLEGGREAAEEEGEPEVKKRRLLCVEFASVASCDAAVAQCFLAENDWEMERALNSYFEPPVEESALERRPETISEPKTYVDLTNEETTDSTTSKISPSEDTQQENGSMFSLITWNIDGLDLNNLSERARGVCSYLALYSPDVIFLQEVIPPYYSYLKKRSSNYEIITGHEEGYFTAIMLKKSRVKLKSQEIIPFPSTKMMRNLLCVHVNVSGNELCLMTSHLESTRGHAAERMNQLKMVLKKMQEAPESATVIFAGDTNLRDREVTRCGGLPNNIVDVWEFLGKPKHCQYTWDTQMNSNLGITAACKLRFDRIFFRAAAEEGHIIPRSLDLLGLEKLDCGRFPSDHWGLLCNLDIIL
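Test system: human TDP2 enzyme; Input: 120 nM TDP2 per well; Buffer or medium: Mg2+-containing Tris-HCl buffer, pH 7.5; Reagent: 5 mM T5PNP; Dosing: 12.8 µM single point, 1% DMSO; Incubation: reaction 2 h, 37 °C; Detection: p-Nitrophenol epi absorbance; Read-out: % inhibition relative to enzyme-containing and enzyme-free wells; Replicates: single well per compound.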
ABHD4 inh: inhibitors of mouse ABHD4; Q8VD66; 370,000 tested, 0.54% active; AID 720543; inhibition, % at 8.92 µM; purified mABHD4, FP-Rh probe fluorescence polarization;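 active = inhibition exceeding the mean over every tested compound plus 3 SD, cut at about 30% in these data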
Target sequence (Q8VD66 whole entry, looked up): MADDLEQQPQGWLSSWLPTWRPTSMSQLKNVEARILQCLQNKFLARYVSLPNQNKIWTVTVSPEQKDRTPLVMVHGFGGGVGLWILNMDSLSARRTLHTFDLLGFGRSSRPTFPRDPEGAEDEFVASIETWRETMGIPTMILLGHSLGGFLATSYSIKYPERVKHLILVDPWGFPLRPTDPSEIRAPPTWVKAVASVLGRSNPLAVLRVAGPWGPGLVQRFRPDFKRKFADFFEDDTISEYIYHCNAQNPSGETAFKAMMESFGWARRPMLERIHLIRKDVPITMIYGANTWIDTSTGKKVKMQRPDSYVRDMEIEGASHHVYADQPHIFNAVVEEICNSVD
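Assay system: mouse ABHD4 enzyme, wild type / Also added: fluorescent activity-based probe FP-Rh / Doses: single nominal dose of 8.92 µM, 0.89% DMSO final / Timing: 45 min compound pre-incubation plus 60 min probe step, 25 °C / Signal: FP readout, ex 525 nm / em 598 nm / Control set: S159A mutant/DMSO as 100%, compound-well median as 0%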
TCR CD3 inh: human TCR-CD3 binding inhibition | TAMRA-labeled TCR probe fluorescence, biochemical | inhibition, % at 9.4 µM | 360,000 tested, 0.37% active | AID 651800; in the data active = inhibition above about 19%;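 note: recombinant mutant TCR 2C K166C tagged with TAMRA read by polarization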
mABHD4 conf: ABHD4 (mouse) inhibition, FP confirmation; shares compounds with ABHD4 inh; inhibition, % at 8.92 µM; 1,800 tested, 55% active; purified mABHD4, FP-Rh probe fluorescence polarization; AID 720658;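 active = mean inhibition across replicates above the hit cutoff set in the primary screen, cut at about 30% in these data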
Of the large screens only hits and unclear results are named; the others gave an inactive call (follow-up assays come after a bar, where shown); ! = a repeat was not active. Compounds with a hit are over-represented: about 2.2% of the library has one in this group of screens.

O=C(CNc1cccc2ccccc12)N/N=C/c1ccccn1	ABHD4 inh 39 (no result: HTRA1 inh) | mABHD4 conf 31
Cc1ccn2c(NC3CCCCC3)c(-c3ccc(SC4CCCCC4)cc3)nc2c1	none (no result: HTRA1 inh)
Cc1ccc(NC(=O)C(C)OC(=O)/C=C/c2ccccc2)cc1S(=O)(=O)N1CCOCC1 (configuration not stated)	none
O=c1c(O[C@H]2O[C@@H](CO)[C@H](O)[C@@H](O)[C@@H]2O)c(-c2ccc(O)cc2)oc2cc(O)cc(O)c12	none
NC(=O)c1ccsc1NC(=O)COC(=O)c1nc(Cl)ccc1Cl	none
CC(C)C[C@H]1CN([C@@H](Cc2ccccc2)CN2CCC[C@@H]2CN2C(=O)C(=O)NC[C@@H]2Cc2ccccc2)C(=O)C(=O)N1CC1CCCCC1	none (no result: HTRA1 inh)
CC(C)=CCC/C(C)=C/C[C@]12C[C@H](C(=O)O)N(C(=O)OC(C)(C)C)[C@@H]1N(C(=O)OC(C)(C)C)c1ccccc12	ABHD4 inh 50.6 (no result: HTRA1 inh, TCR CD3 inh) | mABHD4 conf 40.3
CCOC(=O)c1c(CSc2ccsc2)n(C)c2cc(Br)c(O)c(CN(C)C)c12	ABHD4 inh 30 | mABHD4 conf inactive
COc1ccc2nc(NC(=O)Nc3cccc4ccccc34)sc2c1	ABHD4 inh 30 | mABHD4 conf inactive
CNc1sc(C(=O)c2ccc(F)cc2)c(N)c1-c1nc2ccccc2s1	ABHD4 inh 31.9 | mABHD4 conf 68.3
CCc1ccccc1NC(=O)CC1CS(=O)(=O)CC1CC(=O)Nc1ccccc1CC (configuration not stated)	none
Cc1ccc(-c2cc(NC(=O)Cc3c(C)[nH]c4ccccc34)ccc2Nc2cccnc2)cc1	ABHD4 inh 32 (no result: HTRA1 inh) | mABHD4 conf 37
O=C(NCCCN1CCCC1=O)c1cccc(S(=O)(=O)N2CCN(c3ccc(F)cc3)CC2)c1	none
CCO/C=C1\SC(=S)N(c2ccc(Cl)cc2)C1=O	none
O=C(NCc1c[nH]c2ccccc12)c1ccccc1	none
Cc1ccc(S(=O)(=O)N2[C@@H](c3cccc(Cl)c3)C(C(=O)OC(C)(C)C)=CC[C@H]2c2cccc(Cl)c2)cc1	none (no result: HTRA1 inh)
COC(=O)[C@]12C[C@H](CC(=O)N3CCC(c4ccccc4)CC3)C(=O)N(Cc3ccc4c(c3)OCO4)C1=C[C@H](COCc1ccccc1)O[C@@H]2C	none (no result: HTRA1 inh)
Cn1ccc2c(N(Cc3ccccc3)Cc3ccccc3)cc3c(c21)C1CCC3C1 (configuration not stated)	none (no result: HTRA1 inh)
COc1ccc(N(CC(=O)NCc2ccco2)S(=O)(=O)c2ccc(C)cc2)cc1OC	none
Cc1cc(-c2n[nH]c(=S)n2CC(C)C)cs1	ABHD4 inh 32 | mABHD4 conf inactive
COc1ccccc1N(C)c1cc2c(c3c1ccn3C)C1CCC2C1 (configuration not stated)	ABHD4 inh 33.4 (no result: HTRA1 inh) | mABHD4 conf inactive
O=C(CCc1ccc(O)c(O)c1)N/N=C/c1cc2c(cc1[N+](=O)[O-])OCO2	LEDGF integ inh 53.0, ABHD4 inh 30.8 | mABHD4 conf 37.7
COc1ccccc1CNC(=O)COc1cc(O)c2c(c1)OC(C)(C)CC2=O	none (no result: HTRA1 inh)
CCN(CC)C(=O)c1sc2nc(Cc3ccccc3)[nH]c(=O)c2c1C	ABHD4 inh 37 | mABHD4 conf 40
N#CCC(=O)Nc1ccc(C(=O)OCC(=O)Nc2ccccc2Sc2ccccc2)cc1	ABHD4 inh 52.3 (no result: HTRA1 inh) | mABHD4 conf inactive
S=C(NC1CCCCC1)N(CCc1nc2ccccc2[nH]1)C1CCCC1	ABHD4 inh 50.7 | mABHD4 conf 52.9
C=CCN1C/C(=C/c2ccccc2)N2C(=O)CC(c3ccccc3)N=C12 (configuration not stated)	none (no result: HTRA1 inh, TCR CD3 inh)
COCC(C)N1CC(O)=C(c2nc(-c3ccc(Cl)cc3)cs2)C1=N (configuration not stated)	ABHD4 inh 32 | mABHD4 conf inactive
Cc1ccc(S(=O)(=O)N(C)[C@H]2C[C@H]3c4cc(N5CCOCC5)ccc4CCN3C[C@H]2[C@H](C)O)cc1	none (no result: HTRA1 inh, TCR CD3 inh)
CCOC(=O)C1=C(C)N=C2c3ccccc3C(=O)C2C1c1ccccc1 (configuration not stated)	ABHD4 inh 34 | mABHD4 conf 37
O=[N+]([O-])c1cc(Br)ccc1C[n+]1ccccc1	none
N#C/C(=C/C1=C(N2CCOCC2)C(=C/c2ccc(Cl)cc2Cl)/CC1)C(=O)Nc1ccccc1F	ABHD4 inh 40.0 | mABHD4 conf inactive
CCC(=O)c1c[nH]c(C(=O)NCCc2ccccn2)c1	none
COc1ccccc1C1Nc2cccc3cccc(c23)N1	ABHD4 inh 54.5 | mABHD4 conf 52.5
COCCNC(=O)C1CCCN(C(=O)c2ccc(OC)c(F)c2)CC1 (configuration not stated)	none (no result: HTRA1 inh)
CC1(C)CC(=O)C2=C(C1)NC1=C(C(=O)c3ccccc31)C2c1ccccc1 (configuration not stated)	ABHD4 inh 51 | mABHD4 conf 47
CN(C)C1(CN=Cc2cc(Cl)cc([N+](=O)[O-])c2O)CCCCC1	ABHD4 inh 36.4 | mABHD4 conf 44.9
Cc1cccc(N(CC(=O)NCc2ccc3c(c2)OCO3)C(=O)CCC(=O)Nc2ccccn2)c1	ABHD4 inh 39.9 | mABHD4 conf inactive
COCCCNC(=O)c1ccc(Cn2c(=O)c3ccccc3n(Cc3ccc(Br)cc3)c2=O)cc1	none (no result: HTRA1 inh, TCR CD3 inh)
COc1cccc(C(C(=O)NCc2ccccc2)N2CCN(CCN3CCOCC3)CC2)c1OC (configuration not stated)	none (no result: HTRA1 inh)
Oc1ccc(/C=N/Nc2nc(N3CCCC3)nc(N3CCCC3)n2)cc1O	ABHD4 inh 29.9 | mABHD4 conf inactive
O=C(COc1ccc2c(-c3ccccc3)cc(=O)oc2c1)NCC1CCC(C(=O)O)CC1 (configuration not stated)	ABHD4 inh 40 | mABHD4 conf 42
Cc1ccccc1NC(=O)N(C)[C@H]1C[C@H]2c3[nH]c4c(-c5ccccc5)cccc4c3CCN2C(=O)[C@H]1[C@H](C)O	none (no result: HTRA1 inh)
CC(=O)c1cnc(N(C)C)s1	none
Cc1ccc(N=Cc2cc3c(cc2[N+](=O)[O-])OCO3)cc1[N+](=O)[O-]	LEDGF integ inh 14.7, ABHD4 inh 41.9 (no result: HTRA1 inh) | mABHD4 conf 30.1
Nc1ccc2c(O)cc(S(=O)(=O)O)cc2c1	LEDGF integ inh 40, ABHD4 inh 39 | mABHD4 conf inactive
CN(C)C(=O)c1ccc(SC(=S)NCc2ccccc2)cc1	none (no result: HTRA1 inh)
COc1ccc(S[C@]2(C(=O)N3CCCC3)CC(=O)N(C(=O)C3CC3)[C@@H]2c2ccc(OC)cc2)cc1	none (no result: HTRA1 inh, TCR CD3 inh)
CC(C)[C@H](NC(=O)OC(C)(C)C)c1nnc(S(=O)(=O)Cc2c(F)cccc2Cl)o1	ABHD4 inh 31.3 | mABHD4 conf inactive
COC(=O)c1ccc(OC(=O)CCN2c3ccccc3Sc3ccccc32)cc1	none
COc1ccc(/C=N/Nc2cc(C)nc3ccc(OC)cc23)c(OC)c1	ABHD4 inh 31 | mABHD4 conf 51
CC(C)=CCN1C(=O)[C@]2(OCCC=C[C@H]2C)c2c(Br)cccc21	none (no result: HTRA1 inh)
COC(=O)C1=C(C)N(C)C(=NCc2cccc(C(F)(F)F)c2)NC1c1ccc(Cl)cc1 (configuration not stated)	none (no result: HTRA1 inh)
Cn1c(Cc2cccs2)nnc1SCC(=O)N1CCCc2ccccc21	none
NS(=O)(=O)c1ccc(CCNC(=O)CN2C(=O)NC(c3ccccc3)(c3ccccc3)C2=O)cc1	ABHD4 inh 49 | mABHD4 conf inactive
